Data as given in ChEMBL document CHEMBL5058577, “EUbOPEN Chemogenomics Library 2 (Multiplex)” (2022).

Tested on: HEK-293T
Assay: Multiplex assay against HEK293T
Assay type: toxicity, cell-based
Conditions: human
Method in brief: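 Live cells were stained at seeding with Hoechst33342, BioTracker Green Microtubule Cytoskeleton Dye, MitoTracker Red and Annexin V Alexa Fluor 680, then imaged on a CQ1 microscope at 37°C and 5% CO2 after compound addition. CellPathfinder machine-learning gating split cells into Hoechst high-intensity objects or normal cells. Normal cells were split into healthy, pyknosed or fragmented nuclei, and pyknosed cells into mitotic or apoptotic. Tubulin, mitochondrial-mass and membrane-permeability phenotypes are per cents of healthy-nucleus cells.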

[1] = 12 h, 1 µM, compound concentration 1 uM, replicate 1
[2] = 12 h, 1 µM, compound concentration 1 uM, replicate 2
[3] = 12 h, 10 µM, compound concentration 10 uM, replicate 1
[4] = 12 h, 10 µM, compound concentration 10 uM, replicate 2
[5] = 24 h, 1 µM, compound concentration 1 uM, replicate 1
[6] = 24 h, 1 µM, compound concentration 1 uM, replicate 2
[7] = 24 h, 10 µM, compound concentration 10 uM, replicate 1
[8] = 24 h, 10 µM, compound concentration 10 uM, replicate 2
[9] = 48 h, 1 µM, compound concentration 1 uM, replicate 1
[10] = 48 h, 1 µM, compound concentration 1 uM, replicate 2
[11] = 48 h, 10 µM, compound concentration 10 uM, replicate 1
[12] = 48 h, 10 µM, compound concentration 10 uM, replicate 2

## CC[C@@H](C)Nc1nc(C)nc2c(-c3ccc(OC)nc3C)c(C)nn12 [PEXACERFONT]
[1]
  Population Apoptotic (%): 33%
  Population Fragmented Nuclei (%): 7%
  Population Healthy Nuclei (%): 79%
  Population Hoechst High Intensity Objects (%): 6%
  Population Membrane Permeable-Phenotype (%): 0%
  Population Mitochondria Different-Phenotype (%): 45%
  Population Mitotic Cells (%): 66%
  Population Normal (%): 93%
  Population Pyknosed Nuclei (%): 13%
  Population Tubulin-Different-Phenotype (%): 34%
  Total Cell Count: 399
[2]
  Population Apoptotic (%): 47%
  Population Fragmented Nuclei (%): 5%
  Population Healthy Nuclei (%): 82%
  Population Hoechst High Intensity Objects (%): 8%
  Population Mitochondria Different-Phenotype (%): 61%
  Population Mitotic Cells (%): 52%
  Population Normal (%): 91%
  Population Pyknosed Nuclei (%): 11%
  Population Tubulin-Different-Phenotype (%): 31%
  Total Cell Count: 314
[3]
  Population Apoptotic (%): 38%
  Population Fragmented Nuclei (%): 6%
  Population Healthy Nuclei (%): 75%
  Population Hoechst High Intensity Objects (%): 8%
  Population Membrane Permeable-Phenotype (%): 0%
  Population Mitochondria Different-Phenotype (%): 59%
  Population Mitotic Cells (%): 61%
  Population Normal (%): 91%
  Population Pyknosed Nuclei (%): 17%
  Population Tubulin-Different-Phenotype (%): 54%
  Total Cell Count: 451
[4]
  Population Apoptotic (%): 41%
  Population Fragmented Nuclei (%): 9%
  Population Healthy Nuclei (%): 74%
  Population Hoechst High Intensity Objects (%): 11%
  Population Membrane Permeable-Phenotype (%): 1%
  Population Mitochondria Different-Phenotype (%): 75%
  Population Mitotic Cells (%): 58%
  Population Normal (%): 88%
  Population Pyknosed Nuclei (%): 16%
  Population Tubulin-Different-Phenotype (%): 55%
  Total Cell Count: 321
[5]
  Population Apoptotic (%): 24%
  Population Fragmented Nuclei (%): 8%
  Population Healthy Nuclei (%): 79%
  Population Hoechst High Intensity Objects (%): 3%
  Population Membrane Permeable-Phenotype (%): 0%
  Population Mitochondria Different-Phenotype (%): 26%
  Population Mitotic Cells (%): 75%
  Population Normal (%): 96%
  Population Pyknosed Nuclei (%): 11%
  Population Tubulin-Different-Phenotype (%): 21%
  Total Cell Count: 508
[6]
  Population Apoptotic (%): 45%
  Population Fragmented Nuclei (%): 13%
  Population Healthy Nuclei (%): 76%
  Population Hoechst High Intensity Objects (%): 7%
  Population Mitochondria Different-Phenotype (%): 34%
  Population Mitotic Cells (%): 54%
  Population Normal (%): 92%
  Population Pyknosed Nuclei (%): 9%
  Population Tubulin-Different-Phenotype (%): 15%
  Total Cell Count: 387
[7]
  Population Apoptotic (%): 37%
  Population Fragmented Nuclei (%): 6%
  Population Healthy Nuclei (%): 79%
  Population Hoechst High Intensity Objects (%): 7%
  Population Membrane Permeable-Phenotype (%): 1%
  Population Mitochondria Different-Phenotype (%): 46%
  Population Mitotic Cells (%): 62%
  Population Normal (%): 92%
  Population Pyknosed Nuclei (%): 14%
  Population Tubulin-Different-Phenotype (%): 52%
  Total Cell Count: 612
[8]
  Population Apoptotic (%): 33%
  Population Fragmented Nuclei (%): 7%
  Population Healthy Nuclei (%): 78%
  Population Hoechst High Intensity Objects (%): 13%
  Population Membrane Permeable-Phenotype (%): 0%
  Population Mitochondria Different-Phenotype (%): 70%
  Population Mitotic Cells (%): 66%
  Population Normal (%): 86%
  Population Tubulin-Different-Phenotype (%): 48%
  Total Cell Count: 371
[9]
  Population Apoptotic (%): 26%
  Population Fragmented Nuclei (%): 12%
  Population Healthy Nuclei (%): 80%
  Population Hoechst High Intensity Objects (%): 2%
  Population Membrane Permeable-Phenotype (%): 0%
  Population Mitochondria Different-Phenotype (%): 22%
  Population Mitotic Cells (%): 73%
  Population Normal (%): 97%
  Population Pyknosed Nuclei (%): 7%
  Population Tubulin-Different-Phenotype (%): 20%
  Total Cell Count: 816
[10]
  Population Apoptotic (%): 41%
  Population Fragmented Nuclei (%): 10%
  Population Membrane Permeable-Phenotype (%): 1%
  Population Mitochondria Different-Phenotype (%): 27%
  Population Mitotic Cells (%): 58%
  Population Pyknosed Nuclei (%): 9%
  Population Tubulin-Different-Phenotype (%): 19%
  Total Cell Count: 520
[11]
  Population Apoptotic (%): 40%
  Population Fragmented Nuclei (%): 13%
  Population Healthy Nuclei (%): 77%
  Population Hoechst High Intensity Objects (%): 7%
  Population Membrane Permeable-Phenotype (%): 1%
  Population Mitochondria Different-Phenotype (%): 45%
  Population Mitotic Cells (%): 59%
  Population Normal (%): 92%
  Population Pyknosed Nuclei (%): 9%
  Population Tubulin-Different-Phenotype (%): 38%
  Total Cell Count: 692
[12]
  Population Fragmented Nuclei (%): 10%
  Population Healthy Nuclei (%): 72%
  Population Hoechst High Intensity Objects (%): 18%
  Population Membrane Permeable-Phenotype (%): 0%
  Population Mitochondria Different-Phenotype (%): 53%
  Population Mitotic Cells (%): 60%
  Population Normal (%): 81%
  Population Pyknosed Nuclei (%): 17%
  Population Tubulin-Different-Phenotype (%): 36%
  Total Cell Count: 390
